18 molecules from ChEMBL document CHEMBL1135495, “New p-methylsulfonamido phenylethylamine analogues as class III antiarrhythmic agents: design, synthesis, biological assay, and 3D-QSAR analysis” (2002) can be followed below.

Assay type in all cases: functional
The species named for assay [1] is Cavia porcellus. Nature of the assay: Percent change for delaying effective refractory period (ERP) in guinea pig at 10e-5 M concentration. An outline of the steps: (§1)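 Isolated atria, left atria preloaded 10 mN and paced at 1 s⁻¹ with square-wave pulses at twice-threshold voltage. ERP was measured by paired electrical stimulation after a 1 h Tyrode's equilibration with washouts every 15 min. Drug was added cumulatively at 15 min intervals, with final concentrations rising geometrically. ERP was read 10 min after each addition.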

Assay [2] is filed under the species Cavia porcellus. As to the kind of experiment: Percent change in heart rate measured in guinea pig at 10e-5 M concentration. The essentials:
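Spontaneously beating right atria, with contractions recorded in parallel to give beating rate. Tissue equilibrated 1 h in Tyrode's, washed every 15 min. Drug was added to the bath cumulatively at 15 min intervals in geometrically increasing final concentrations. The chronotropic effect was read 10 min after each addition.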

The species named for assay [3] is Cavia porcellus. As to the kind of experiment: Percent change of force of constriction measured in guinea pig at 10e-5 M concentration. The essentials: (§2)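 Left atria under 10 mN preload, driven at 1 s⁻¹ by square-wave pulses at twice-threshold voltage. Isometric contractions were recorded via a strain gauge after a 1 h Tyrode's equilibration. Cumulative drug additions were made every 15 min, with final concentrations rising geometrically. The inotropic effect was determined 10 min after each addition.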

Assay [4] is filed under the species Cavia porcellus. As to the kind of experiment: Effective concentration for delaying effective refractory period (ERP) 10 ms in guinea pig. The essentials: as §1
Assay [5] is filed under the species Cavia porcellus. Nature of the assay: Percent change for delaying effective refractory period (ERP) in guinea pig at 10e-5 M concentration; N means No effect. An outline of the steps:
as §1

The species named for assay [6] is Cavia porcellus. As to the kind of experiment: Effective concentration for delaying effective refractory period (ERP) 10 ms in guinea pig; N means No effect at 10E-5 M. The essentials:
as §1

For assay [7], the species on record is Cavia porcellus. Nature of the assay: Percent change of force of constriction measured in guinea pig at 10e-5 M concentration; N means No effect. The essentials: as §2

As for `COc1ccc(CN(CCc2ccc(N(S(C)(=O)=O)S(C)(=O)=O)cc2)Cc2ccccc2)cc1`, the “Delta ERP” value in the assay listed under Cavia porcellus [1] was 9.09%. Moreover, the “Delta HR” value in the assay filed under Cavia porcellus [2] is on record as -27.3%. In addition, in the assay filed under Cavia porcellus [3], the “Delta FC” value was -20%. Also, the C in the assay filed under Cavia porcellus [4] is 0.79 µM.
For `COc1ccc(CN(CCc2ccc(NS(C)(=O)=O)cc2)Cc2ccc(Cl)cc2)cc1`, in that order: 19.3%, -9.09%, 15% and 0.068 µM.
Take `CS(=O)(=O)Nc1ccc(CCN(CCOc2ccc(NS(C)(=O)=O)cc2)Cc2ccc(Cl)cc2)cc1`: in the assay listed under Cavia porcellus [1], the “Delta ERP” value was 9.29%. Also, the “Delta HR” value in the assay listed under Cavia porcellus [2] is -40.6%. In addition, the “Delta FC” value in the assay listed under Cavia porcellus [3] was found to be 20%. This molecule also registered a C in the assay listed under Cavia porcellus [4] of 0.037 µM.
For `COc1ccccc1CN(CCc1ccc(NS(C)(=O)=O)cc1)Cc1ccccc1`, in that order: 10.9%, -28.2%, -14.3% and 0.141 µM.
The like results for `CS(=O)(=O)Nc1ccc(CCNCCOc2ccc(NS(C)(=O)=O)cc2)cc1` [N-DESMETHYLDOFETILIDE] were, in that order, 9.39%, -23.8%, 33.7% and 0.023 µM.
Take `C=CCN(CCOc1cccc2ccccc12)CCc1ccc(N(S(C)(=O)=O)S(C)(=O)=O)cc1`: the N result in the assay filed under Cavia porcellus [5] and in the assay filed under Cavia porcellus [6] was “No effect” in each case. Besides, the “Delta HR” value in the assay listed under Cavia porcellus [2] was -8.33%. For the same molecule, the “Delta FC” value in the assay listed under Cavia porcellus [3] is on record as 16.7%.
In the case of `CN(CCc1ccc(NS(C)(=O)=O)cc1)C1CCCCC1`, in the assay filed under Cavia porcellus [1], the “Delta ERP” value was found to be 6.45%. Besides, the “Delta HR” value in the assay filed under Cavia porcellus [2] is on record as -8%. Further, the “Delta FC” value in the assay filed under Cavia porcellus [3] was found to be 8.33%. This molecule displayed a C in the assay filed under Cavia porcellus [4] of 4.79 µM.
The like results for `Cc1ccc(CN(CCc2ccc(N(S(C)(=O)=O)S(C)(=O)=O)cc2)Cc2ccccc2)cc1` were, in that order, 5.71%, 16%, 25% and 0.62 µM.
As for `CS(=O)(=O)Nc1ccc(CCN(CCOc2cccc3ccccc23)Cc2ccccc2)cc1`, the N result in the assay filed under Cavia porcellus [5] and in the assay filed under Cavia porcellus [6] was “No effect” in each case. Moreover, in the assay filed under Cavia porcellus [2], the “Delta HR” value is listed as -31.8%. Moreover, the “Delta FC” value in the assay listed under Cavia porcellus [3] is given as 25%.
As to `C=CCN(CCOc1ccc(NS(C)(=O)=O)cc1)CCc1ccc(NS(C)(=O)=O)cc1`, in the assay filed under Cavia porcellus [1], the “Delta ERP” value is listed as 12.4%. For the same molecule, the “Delta HR” value in the assay filed under Cavia porcellus [2] is recorded as -5.26%. Further, the N result in the assay listed under Cavia porcellus [7] was “No effect”. For the same molecule, the C in the assay listed under Cavia porcellus [4] worked out at 0.267 µM.
As to `CN(CCOc1ccc(NS(C)(=O)=O)cc1)CCc1ccc(NS(C)(=O)=O)cc1` [DOFETILIDE], the “Delta ERP” value in the assay filed under Cavia porcellus [1] was determined as 24%. For the same molecule, in the assay listed under Cavia porcellus [2], the “Delta HR” value is recorded as -30%. For the same molecule, the “Delta FC” value in the assay filed under Cavia porcellus [3] worked out at 17.1%. In the assay filed under Cavia porcellus [4], this molecule displayed a C of 0.011 µM.
On to `CN(CCc1ccc(NS(C)(=O)=O)cc1)Cc1ccccc1`, for which the “Delta ERP” value in the assay listed under Cavia porcellus [1] is 12.2%. Besides, the “Delta HR” value in the assay filed under Cavia porcellus [2] was -20%. Also, in the assay filed under Cavia porcellus [3], the “Delta FC” value was 16.7%. Also, the C in the assay filed under Cavia porcellus [4] came out at 0.372 µM.
The like results for `CS(=O)(=O)Nc1ccc(CCN(CCOc2ccc(NS(C)(=O)=O)cc2)CCOc2ccc(NS(C)(=O)=O)cc2)cc1` were, in that order, 13.5%, -26.7%, 20% and 0.383 µM.
For `CS(=O)(=O)N(c1ccc(CCN(Cc2ccccc2)Cc2ccc3c(c2)OCO3)cc1)S(C)(=O)=O`, in that order: 9.46%, -18.3%, -20% and 0.38 µM.
Take `COc1ccc(CN(CCOc2ccc(NS(C)(=O)=O)cc2)CCc2ccc(NS(C)(=O)=O)cc2)cc1`: in the assay filed under Cavia porcellus [1], the “Delta ERP” value is 12.1%. Besides, the “Delta HR” value in the assay listed under Cavia porcellus [2] is reported as -25.8%. Besides, the “Delta FC” value in the assay listed under Cavia porcellus [3] was determined as 14.3%. The molecule also returned a C in the assay listed under Cavia porcellus [4] of 0.21 µM.
For `C=CCN(CCOc1cccc2ccccc12)CCc1ccc(NS(C)(=O)=O)cc1`, in that order: 9.77%, -15.2%, 16.7% and 0.315 µM.
The like results for `CN(CCOc1cccc2ccccc12)CCc1ccc(NS(C)(=O)=O)cc1` were, in that order, 20.2%, -28.5%, 20.3% and 0.293 µM.
For `COc1ccc(CN(C)CCc2ccc(N(S(C)(=O)=O)S(C)(=O)=O)cc2)cc1`, in that order: 8.7%, -19.2%, 25% and 1.17 µM.
